From ChEMBL document CHEMBL5252546, “Salutaxel, a Conjugate of Docetaxel and a Muramyl Dipeptide (MDP) Analogue, Acts as Multifunctional Prodrug That Inhibits Tumor Growth and Metastasis” (J Med Chem, 2018)
Values belong to the molecule of their own block, whether it stands above or below them. Activity calls are given as the source filed them. The calls are words filed in the database; no cut-off is given here.

What was measured:
[1] = Drug concentration in plasma of rat at 2.28 mg/kg,iv measured upto 24 hrs; assay type: ADME, organism-based; settings: in vivo
Outline: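 Taxane given as a single intravenous dose: 2.28 mg/kg to rats by injection and 1.14 mg/kg to Beagle dogs by infusion. Plasma concentrations were then measured.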

4T1 [2] = experiment: Antitumor activity against mouse 4T1 cells implanted in BALB/c mouse assessed as decrease in tumor MMP2 expression level at 5.7 mg/kg,iv administrated once per week for 4 weeks in presence of compound 5b by western blot assay; assay type: functional, organism-based
Outline: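 4T1 cells injected into mammary fat pads of BALB/c mice. Saline vehicle or test article given iv once weekly for 4 weeks. Spleen, lung and tumor lysates immunoblotted for MMP2/MMP9 with β-actin as loading control. Bands averaged over five mice per group, representative of two independent experiments.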

4T1 [3] = experiment: Antitumor activity against mouse 4T1 cells xenografted with BALB/c mouse assessed as reduction lung metastatic nodules at 5.7 mg/kg,iv in presence of compound 5b administrated once per week for 4 weeks; assay type: functional, organism-based
Outline: (§1)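 4T1 cells injected into mammary fat pads of BALB/c mice. Dosing iv once per week for 4 weeks, saline vehicle; single-agent arms were given alone or with the peptide component (5b or 6). Endpoints were body weight, tumour volume, tumour weight, lung metastatic nodule count and lung metastasis score. Mean ± SEM, n = 10; ANOVA and Student's t test.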

4T1 [4] = experiment: Antitumor activity against mouse 4T1 cells implanted in BALB/c mouse assessed as decrease in serum TIMP-1 level at 5.7 mg/kg,iv administrated once per week for 4 weeks in presence of MDA-205 by ELISA; assay type: functional, organism-based
4T1 [5] = experiment: Antitumor activity against mouse 4T1 cells xenografted with BALB/c mouse assessed as decrease in tumor weight at 5.7 mg/kg,iv administrated once per week for 4 weeks; assay type: functional, organism-based; outline: as §1
[6] = Drug excretion in rat bile at 4 mg/kg,iv measured upto 48 hrs; assay type: ADME, organism-based; settings: read-out: Drug excretion
Outline: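 Rats were dosed iv. Bile was collected from 0 to 48 h, and cumulative excretion of the unchanged prototype was expressed as a percentage of the dose.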

[7] = Clearance in Beagle dog at 2 mg/kg,iv measured upto 24 hrs; assay type: ADME, organism-based, Canis lupus familiaris; settings: in vivo
Outline: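 Beagle dogs were given a single iv infusion at 1, 2 or 4 mg/kg. Plasma parent drug and released docetaxel were followed over time. Cmax, Tmax, AUC, MRT, t1/2, CL and Vss were reported by sex and for all dogs combined.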

[8] = Tmax in male rat at 4 mg/kg,iv measured upto 24 hrs; assay type: ADME, organism-based; settings: in vivo
[9] = Toxicity in Beagle dog assessed as decrease in body temperature at 1 to 4 mg/kg,iv measured after 1 to 4 hrs; assay type: organism-based, Canis lupus familiaris; settings: in vivo, dose lower 1 mg/kg, time lower 1 hrs, dose upper 4 mg/kg, time upper 4 hrs
4T1 [10] = experiment: Antitumor activity against mouse 4T1 cells implanted in BALB/c mouse assessed as decrease in serum MMP9 level at 20 mg/kg,iv administrated once per week for 4 weeks by ELISA; assay type: functional, organism-based
Outline: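 4T1 fat-pad model in BALB/c mice, iv 5–20 mg/kg once weekly for 4 weeks, with vehicle and naive groups; serum MMP9, TIMP-1, IL-6 and S100A9 measured by mouse ELISA kits.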

[11] = AUC (0-t) in mouse tumor implanted with mouse 4T1 cells at 10 mg/kg,iv measured upto 72 hrs; assay type: ADME, organism-based, Neoplasm; set-up: time < 72 hrs, dose 10 mg/kg, route iv
Outline: (§2)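 4T1 tumor-bearing mice (4T1 cells implanted in the mammary fat pad) received a single iv dose of 10 mg/kg. Plasma and tumor tissue were sampled up to 72 h, with n = 6. Levels of parent and of released docetaxel were measured. AUC came from noncompartmental analysis, reported as mean ± SD.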

[12] = Volume of distribution at steady state in Beagle dog at 2 mg/kg,iv measured upto 24 hrs; assay type: ADME, organism-based, Canis lupus familiaris; settings: in vivo, read-out: Vdss
[13] = AUC (0-t) in female Beagle dog at 4 mg/kg,iv measured upto 24 hrs; assay type: ADME, organism-based, Canis lupus familiaris; set-up: dose 4 mg/kg, time < 24 hrs, route iv; settings: in vivo
Outline: (§3)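 Single iv dose: rats 2, 4 or 8 mg/kg by intravenous injection; Beagle dogs 1, 2 or 4 mg/kg by intravenous infusion. Plasma concentration–time data were analysed by sex and pooled. Reported parameters: Cmax, Tmax, AUC0−t, AUC0−∞, MRT0−∞, t1/2, CL, Vss, given as mean ± SD.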

[14] = Tmax in rat at 8 mg/kg,iv measured upto 24 hrs; assay type: ADME, organism-based; settings: in vivo
[15] = Cmax in rat at 8 mg/kg,iv measured upto 24 hrs; assay type: ADME, organism-based; set-up: time < 24 hrs, dose 8 mg/kg, route iv; settings: in vivo
Outline: (§4)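 Rats were given a single iv injection at 2, 4 or 8 mg/kg. Plasma parent drug and released docetaxel were followed over time. Cmax, Tmax, AUC, MRT, t1/2, CL and Vss were reported for males, females and all animals combined.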

4T1 [16] = experiment: Antitumor activity against mouse 4T1 cells implanted in BALB/c mouse assessed as increase in spleen NOD1 expression level at 5 to 20 mg/kg,iv administrated once per week for 4 weeks by western blot assay; assay type: functional, organism-based; settings: dose 5-20 mg/kg
Outline: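 4T1 fat-pad model in BALB/c mice, iv once weekly for 4 weeks; MMP9, MMP2 and NOD1 in spleen, lung and tumour by western blot, β-actin loading control; bands averaged over five mice per group, representative of two independent experiments.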

[17] = AUC (0-t) in female rat at 2 mg/kg,iv measured upto 24 hrs; assay type: ADME, organism-based; set-up: time < 24 hrs, dose 2 mg/kg, route iv; settings: in vivo; outline: as §3
[18] = Drug metabolism in rat hepatocytes assessed as docetaxel metabolite formation at 20 uM incubated for 180 mins; assay type: ADME, cell-based, Hepatocyte; settings: 3 h
[19] = Drug distribution in rat small intestine at 4 mg/kg,iv measured by 0.25 hrs; assay type: ADME, organism-based; settings: in vivo
Outline: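 Rats received 4 mg/kg iv. Parent drug and released docetaxel were assayed in tissues and plasma from the first sampling at 0.25 h to 24 h. The lower limit of quantitation was 200 ng/g.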

[20] = AUC (0-t) in mouse plasma implanted with mouse 4T1 cells at 10 mg/kg,iv measured upto 72 hrs; assay type: ADME, organism-based; set-up: dose 10 mg/kg, time < 72 hrs, route iv; outline: as §2
[21] = Half life in female Beagle dog at 1 mg/kg,iv measured upto 24 hrs; assay type: ADME, organism-based, Canis lupus familiaris; settings: in vivo
Cytochrome P450 2D6 = Cytochrome P450 2D6 (Homo sapiens, UniProt P10635); experiment: Inhibition of CYP2D6 in human liver microsomes using probe substrate at 0.1 to 100 uM in presence of NADPH; assay type: ADME, Microsome; settings: dose 0.1-100 µM
Cytochrome P450 2D6, sequence (P10635 whole entry): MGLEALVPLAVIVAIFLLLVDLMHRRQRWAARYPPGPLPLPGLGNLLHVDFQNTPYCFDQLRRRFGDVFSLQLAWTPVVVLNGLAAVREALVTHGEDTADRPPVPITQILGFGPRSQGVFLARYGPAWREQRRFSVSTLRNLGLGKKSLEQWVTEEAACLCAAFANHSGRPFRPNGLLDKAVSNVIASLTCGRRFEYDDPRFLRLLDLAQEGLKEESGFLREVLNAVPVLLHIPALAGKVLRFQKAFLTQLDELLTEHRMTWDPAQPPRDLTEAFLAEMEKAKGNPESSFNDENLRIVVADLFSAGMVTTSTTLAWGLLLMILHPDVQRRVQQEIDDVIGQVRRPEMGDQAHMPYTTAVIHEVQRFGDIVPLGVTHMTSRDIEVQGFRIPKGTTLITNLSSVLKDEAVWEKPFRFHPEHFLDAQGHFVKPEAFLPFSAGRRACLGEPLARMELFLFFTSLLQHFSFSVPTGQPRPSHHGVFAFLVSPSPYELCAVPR

[22] = AUC (0-infinity) in female Beagle dog at 4 mg/kg,iv measured upto 24 hrs; assay type: ADME, organism-based, Canis lupus familiaris; set-up: dose 4 mg/kg, time < 24 hrs, route iv; settings: in vivo; outline: as §3
[23] = Prodrug conversion in mouse tumor implanted with mouse 4T1 cells assessed as Cmax of docetaxel at 4 mg/kg,iv measured upto 72 hrs; assay type: ADME, organism-based, Neoplasm; set-up: time < 72 hrs, dose 4 mg/kg, route iv; settings: in vivo
[24] = Cmax in male rat at 2 mg/kg,iv measured upto 24 hrs; assay type: ADME, organism-based; set-up: time < 24 hrs, dose 2 mg/kg, route iv; settings: in vivo; outline: as §4
4T1 [25] = experiment: Antitumor activity against mouse 4T1 cells xenografted with BALB/c mouse assessed as reduction lung metastatic nodules at 5 to 20 mg/kg,iv administrated once per week for 4 weeks; assay type: functional, organism-based; settings: dose 5-20 mg/kg
Outline: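 4T1 cells injected into the mammary fat pad of BALB/c mice; iv saline vehicle or 5, 10 or 20 mg/kg once weekly for 4 weeks; body weight, tumour volume, tumour weight, lung metastatic nodule count and metastasis score recorded; n = 10, mean ± SEM, ANOVA and Student's t test.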

[26] = Half life in female Beagle dog at 2 mg/kg,iv measured upto 24 hrs; assay type: ADME, organism-based, Canis lupus familiaris; settings: in vivo

Drug uptake [1]: 45%
Structure (SMILES): CC(=O)O[C@@]12CO[C@@H]1C[C@H](O)[C@@]1(C)C(=O)[C@H](O)C3=C(C)[C@@H](OC(=O)[C@H](O)[C@@H](NC(=O)OC(C)(C)C)c4ccccc4)C[C@@](O)([C@@H](OC(=O)c4ccccc4)[C@H]21)C3(C)C [DOCETAXEL ANHYDROUS]
Activity (4T1 [2]): inactive | Activity (4T1 [3]): inactive | Activity (4T1 [4]): Active | Activity (4T1 [5]): Active

Structure (SMILES): CC(=O)O[C@@]12CO[C@@H]1C[C@H](O)[C@@]1(C)C(=O)[C@H](O)C3=C(C)[C@@H](OC(=O)[C@H](OC(=O)CCC(=O)NCCCC[C@H](NC(=O)CC[C@@H](NC(=O)[C@H](C)NC(=O)/C=C/c4ccc(F)cc4Cl)C(N)=O)C(=O)O)[C@@H](NC(=O)OC(C)(C)C)c4ccccc4)C[C@@](O)([C@@H](OC(=O)c4ccccc4)[C@H]21)C3(C)C
dose excreted at 48 h [6]: 82.9% | clearance [7]: 6.08 mL/min/kg | Tmax [8]: 4.98 min | Activity [9]: Non-Toxic | Activity (4T1 [10]): Active | AUC(0-t) at 72 h [11]: 0.11 µM·h | Vd [12]: 0.083 L/kg | AUC(0-t) at 24 h [13]: 20300 ng·h/mL | Tmax [14]: 4.98 min | Cmax [15]: 62200 ng/mL | Activity (4T1 [16]): Active | AUC(0-t) at 24 h [17]: 4320 ng·h/mL | Drug metabolism [18]: Metabolite_Detected | Drug uptake [19]: Active | AUC(0-t) at 72 h [20]: 3.33 µM·h | half-life [21]: 29 min | inhibition (INH) (Cytochrome P450 2D6): Not Active | AUC(0-inf) [22]: 20300 ng·h/mL | Cmax [23]: 2390 nM | Cmax [24]: 15800 ng/mL | Activity (4T1 [25]): Active | half-life [26]: 30.9 min
